# An excerpt weighted towards active compounds, which were near 2.2% of everything screened.
# APP 5'UTR act: activates APP 5'UTR luciferase reporter; AID 1276; activation, % at 2 µM; actives 1% (n = 190,000); SH-SY5Y APP 5'UTR luciferase reporter, luminescence; zero percent = DMSO vehicle wells;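 active = activation above a set limit, based on mean plus 3 SD of controls, cut at about 140% in these data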
# C8 TRAIL sens: sensitizes caspase-8 expressing cells to TRAIL; NB7+C8 cells + TRAIL, ATPlite viability luminescence; inhibition (viability loss, TRAIL sensitization), % at 10 µM; actives 1% (n = 360,000);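 active = compounds causing at least 50% loss of cell viability in the single-dose screen, relative to plate controls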
# NF-kB expr up: NF-kB expression increase, human neuronal cells | NF-kB reporter expression; stronger effect = higher value | fold change at 12.5 µM | actives 1.6% (n = 190,000) | AID 1239; in the data active = fold change above about 3.3
# FLuc inh counter: Photinus pyralis luciferase inhibition counter-screen. actives 1.5% (n = 200,000). ATPLite firefly luciferase biochemical luminescence, 10 min. inhibition, % at 10 µM. P08659;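 active = inhibition above about 50% when tested at 10 µM, limit read from the data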
# Target sequence (P08659 whole entry, looked up): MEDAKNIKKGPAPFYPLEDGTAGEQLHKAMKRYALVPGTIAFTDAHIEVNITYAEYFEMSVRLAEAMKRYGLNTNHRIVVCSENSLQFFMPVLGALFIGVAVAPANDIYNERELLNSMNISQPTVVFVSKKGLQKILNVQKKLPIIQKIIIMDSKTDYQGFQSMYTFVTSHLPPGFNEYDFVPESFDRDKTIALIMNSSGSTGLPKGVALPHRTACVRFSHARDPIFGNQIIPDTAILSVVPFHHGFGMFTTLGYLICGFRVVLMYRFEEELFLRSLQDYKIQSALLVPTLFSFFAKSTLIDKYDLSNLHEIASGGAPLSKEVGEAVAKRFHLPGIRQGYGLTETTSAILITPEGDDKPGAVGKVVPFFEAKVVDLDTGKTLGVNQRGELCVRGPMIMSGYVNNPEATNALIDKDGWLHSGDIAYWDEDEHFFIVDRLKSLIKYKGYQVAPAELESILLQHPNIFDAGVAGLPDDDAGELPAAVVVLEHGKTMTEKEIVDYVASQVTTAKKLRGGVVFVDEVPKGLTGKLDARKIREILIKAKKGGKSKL
# FLuc stim CS: affects firefly luciferase, flagging false hits in luciferase stimulation screens. 200,000 tested, under 10 active. activation factor at 10 µM. ATPlite luciferase biochemical, luminescence, 10 min; 0 = ATP-free wells, 1 = DMSO control. P08659;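 active = luciferase activation factor, scaled between plate controls, of at least 2 with compound at 10 µM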
#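 System: luciferase plus luciferin reagent, cell-free; medium: PBS as buffer for the ATP substrate; dosing: test compounds dosed from 2 mM stocks in 100% DMSO; timing: 10 min post-reagent at room temperature; measured by: luminescence measurement of luciferase light output; evaluation: luciferase activation, seen as luminescence increase over controls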
# PPC-1+TRAIL kill: PPC-1 cancer cell killing with TRAIL present. PPC-1 cells + TRAIL, ATPLite viability luminescence. cell killing (% activity), % at 4 µM or 5 µM. actives 0.41% (n = 220,000). AID 1443;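 active = cell killing above 50% in the first pass at 4 µM, then a duplicate retest at 5 µM averaging 50% or more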;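 note: plate controls were cells with TRAIL plus DMSO for no effect and medium-only wells lacking cells for full effect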
# Active calls of the source: *; nt = no result given.
SMILES,APP 5'UTR act,C8 TRAIL sens,NF-kB expr up,FLuc inh counter,FLuc stim CS,PPC-1+TRAIL kill
CCOC(=O)CC(S(=O)(=O)c1ccccc1)S(=O)(=O)c1ccccc1,nt,1,nt,nt,nt,nt
O=C(Nc1nc2c(s1)CCCC2)c1ccc2ncsc2c1,160*,50,3,59*,0.4,12
CC(C)CNC(=O)C1(C)CCCCCN1Cc1ccccc1-c1ccccc1 (centres undefined),nt,8,nt,nt,nt,nt
O=C(OCc1ccc(COC(=O)c2cccnc2Cl)cc1)c1cccnc1Cl,-5,1,0.86,-10,1.1,2
O=C(N/N=C/c1ccncc1)c1cccc(NC(=O)c2ccc(Cl)cc2)c1,17,-8,0.82,0,1,9
CCOC(=O)CSc1nc2cc(C)cc(C)c2cc1C#N,94,0,1.9,-5,1,-3
O=C(NC1CCCC1)C(C1CC1)n1c(-c2ccccn2)nc2ccccc21 (centres undefined),nt,-14,nt,nt,nt,nt
COC(=O)[C@]12CCCCC=C1N(CCc1ccc(OC)c(OC)c1)C(=O)[C@H](CC(=O)NCCCCc1ccccc1)C2,nt,-9,nt,nt,nt,nt
CC(=O)c1ccc(Nc2ccc(-c3ccccc3F)nn2)cc1,146*,48,6.9*,58*,0.4,18
Cc1noc(C)c1C(=O)Nc1nc2ccc(S(C)(=O)=O)cc2s1,nt,54*,nt,nt,nt,nt
c1ccc2c(c1)CCN(c1nc3cc4c(cc3s1)OCO4)C2,151*,37,12*,69*,0.3,23
Cc1cc(C=C2C(=O)c3ccccc3C2=O)c(C)n1-c1cccc(C(=O)O)c1,40,12,0.71,37,0.6,-1
CC1(C(=O)NCc2ccccc2)CSCC(=O)N1Cc1cccc(C(F)(F)F)c1 (centres undefined),nt,-2,nt,nt,nt,nt
O=C(C[C@@H]1C=C[C@H](NC(=O)Cc2ccccn2)[C@@H](CO)O1)NCCc1ccccc1,nt,-20,nt,nt,nt,nt
c1ccc(-c2ccc(-c3nc(-c4ccncc4)no3)cc2)cc1,177*,12,6.8*,21,0.8,-11
COc1cccc(/C=N/Nc2nn3cnnc3c3ccccc23)c1,-8,64*,0.5,71*,0.3,37
COc1cccc(/C=N/Nc2nc3ccccc3n3cnnc23)c1O,-43,54*,0.49,37,0.6,34
COc1cc2c(cc1NC(=O)C1CCCO1)oc1ccccc12 (centres undefined),162*,-8,5.6*,-2,1,-7
CC(C)(C)c1ccc(-c2cn(-c3ccc(Br)cc3)c3[n+]2CCCS3)cc1,-6,55*,1.8,-5,1.1,49
Clc1ccc(-c2cn3c(n2)-c2ccccc2C3)cc1Cl,166*,44,9.7*,66*,0.3,18
O=C(COC(=O)c1cccnc1Cl)c1ccccc1,0,-24,1.3,59*,0.4,26
O=C1Nc2ccccc2C(=O)N(Cc2ccccc2)C1C(=O)NC1CC1 (centres undefined),nt,-1,nt,nt,nt,nt
O=C(Cn1ncc(Cl)c(Cl)c1=O)NC(=O)NC1CCCCC1,nt,93*,nt,nt,nt,nt
CC(=O)c1c(C)nc(Nc2nc3ccccc3s2)nc1C,nt,35,nt,nt,nt,19
CCOC(=O)c1cc2c(=Cc3ccc(N(C)C)cc3)c3ccccc3n2[n+]1C,nt,53*,nt,nt,nt,nt
SMILES,APP 5'UTR act,C8 TRAIL sens,NF-kB expr up,FLuc inh counter,FLuc stim CS,PPC-1+TRAIL kill
O=C(NCc1ccncc1)[C@@H]1CCCN1C(=O)[C@@H]1CCCN1C(=O)c1cccc2ccccc12,nt,12,nt,nt,nt,nt
NC(COCc1ccccc1)c1csc(NC(=O)Nc2cccc(Cl)c2)n1 (centres undefined),nt,10,nt,nt,nt,nt
COc1ccc(Cc2c(-c3ccc(C)cc3)nc3cc(C)c(Br)c(C)n23)c(C)c1,nt,2,nt,nt,nt,nt
O=C(NCCOc1ccccc1)c1cc2ccccc2o1,96,-2,4.4*,0,1,12
O=C(Nc1ccccc1)Nc1cc(Cl)cc(Cl)c1,-4,45,0.75,-7,1.1,16
CC(C)CCNC(=O)C1(C)CCN1Cc1ccc2ccccc2c1 (centres undefined),nt,-11,nt,nt,nt,nt
COc1cc(/C=N/Nc2nc3ccccc3[nH]2)ccc1O,17,7,2.2,55*,0.5,4
COc1ccc2cc3cc(C(=O)N4CCN(C5CCCCC5)CC4)oc3nc2c1,nt,12,nt,nt,nt,nt
O=C(CSc1ncccc1-c1nc2ccccc2[nH]1)NCc1ccco1,16,3,0.85,6,0.9,2
Cn1c(=O)c2cc(NC(=O)CCc3ccc4c(c3)OCO4)ccc2n1Cc1ccc(F)cc1,nt,-1,nt,nt,nt,nt
COC(=O)c1ccc2nc(-c3ccc(S(C)(=O)=O)cc3)cn2c1,27,12,2,10,0.9,4
O=C1/C(=C\c2ccc3ccccc3c2)CCCc2ccccc21,41,19,4.8*,52*,0.5,20
CC1=CN2C(=N)/C(=C/c3ccc(C)o3)C(=O)N=C2S1,161*,54*,4.3*,80*,0.2,26
CCOC(=O)c1sc(NC(=O)CSc2nc3c(cc2C#N)CCCCC3)c(C#N)c1C,2,24,1.2,-2,1,14
CCCC(C)(C)C(=O)N1CCC1(C)C(=O)NS(=O)(=O)c1ccc(Br)cc1 (centres undefined),nt,0,nt,nt,nt,nt
COc1ccc(NC(=O)C2CCCN2S(=O)(=O)c2ccc3c(c2)C(C)(C)C(=O)N3C)cc1 (centres undefined),nt,2,nt,nt,nt,nt
Fc1ccccc1CSc1nnc(-c2cccs2)o1,119,10,4.1*,11,0.9,-4
CC1(C(=O)NS(=O)(=O)c2cccc(OC(F)F)c2)CCN1C(=O)C1CCCCC1 (centres undefined),nt,-13,nt,nt,nt,nt
CSc1ccc(/C=C/c2ccc3cccc(O)c3n2)cc1,173*,53*,6.2*,46,0.5,15
O=C(/C=C/c1ccccc1)NC(=S)Nc1ccccc1C(=O)NC1CCCCC1,10,4,1.2,-6,1.1,6
CCOC(=O)CC(=O)CSc1nc2c(cc1C#N)CCC2,-8,8,1.3,15,0.8,-14
NC(=O)c1cccc(-c2ccnc3c2CC(C(=O)NCc2ccccc2)O3)c1 (centres undefined),nt,16,nt,nt,nt,nt
O=C(Nc1ccc(N2CCOCC2)cc1)c1ccncc1,-3,0,1.1,10,0.9,16
O=C(Nc1cc(Cl)ccc1Cl)c1ccco1,nt,3,nt,nt,nt,nt
COc1ccc(C(=O)Nc2ccc(Cl)c(Cl)c2)c(OC)n1,42,5,4.6*,10,0.9,4
SMILES,APP 5'UTR act,C8 TRAIL sens,NF-kB expr up,FLuc inh counter,FLuc stim CS,PPC-1+TRAIL kill
CCOC(=O)c1c(C)[nH]c(/C(C)=N/O)c1C,-4,39,1,-1,1,14
Cc1ccc(C(=O)Nc2ccc(O)cc2C(=O)O)cc1,-10,25,1.1,59*,0.4,20
Cc1ccccc1OCC(=O)Nc1cccc(N(C)S(C)(=O)=O)c1,4,20,1.3,11,0.9,0
Cc1ccc2oc(-c3ccccc3)nc2c1,39,12,2.5,76*,0.2,9
Cc1cc(C(=O)COC(=O)c2cccc(S(=O)(=O)N(C)C)c2)c(C)n1CC1CCCO1 (centres undefined),nt,62*,nt,nt,nt,nt
Cc1ccc(C)c(C2C(=O)c3ccccc3C2=O)c1,nt,-7,nt,nt,nt,nt
